# M4 PAM – positive allosteric modulators of human muscarinic M4 receptor | CHO-K1 hM4/Gqi5, Fluo-8 calcium fluorescence, ACh EC20; 0% = ACh EC20, 100% = maximal ACh | activation, % at 3 µM | actives 0.4% (n = 360,000) | AID 624126;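 active means activation above its plate's cutoff, the mean activation of sample wells plus 3 SD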
# M4 ag – CHRM4 agonism in calcium assay. CHO-K1 hM4/Gqi5, Fluo-8 calcium fluorescence; vehicle 0%, full acetylcholine response 100%. actives 0.14% (n = 360,000). activation, % at 3 µM. P08173;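 active means activation above the run mean over all test wells plus 3 SD, cut at about 32% in these data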;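 further: peak over basal fluorescence ratio per well then scaled between controls; 0% = DMSO wells and 100% = acetylcholine at EC100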
# TAAR1 ag – human TAAR1 agonism | Q96RJ0 | CHO RD-HGA16 TAAR1, Fluo-8 calcium fluorescence; vehicle wells 0%, saturating PEA agonist 100% | actives 0.99% (n = 360,000) | activation, % at 3 µM;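 active means activation above the mean activation of all test compounds in the run plus 3 SD, cut at about 38% in these data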
# Target sequence (Q96RJ0 whole entry, looked up): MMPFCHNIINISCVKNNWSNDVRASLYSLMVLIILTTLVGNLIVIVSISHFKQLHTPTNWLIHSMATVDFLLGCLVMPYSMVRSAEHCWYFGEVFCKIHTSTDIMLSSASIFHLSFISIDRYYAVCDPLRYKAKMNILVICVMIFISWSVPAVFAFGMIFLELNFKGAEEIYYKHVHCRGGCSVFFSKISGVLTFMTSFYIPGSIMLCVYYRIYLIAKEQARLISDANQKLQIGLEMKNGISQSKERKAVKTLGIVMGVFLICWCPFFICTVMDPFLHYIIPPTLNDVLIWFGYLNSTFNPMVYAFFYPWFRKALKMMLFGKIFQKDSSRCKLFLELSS
#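 System: CHO-derived RD-HGA16 cells with stable Gα16 and human TAAR1. Times: 17-24 h plating, Fluo-8 75 min 37 °C, 30 min RT. Measured by: calcium-sensitive Fluo-8 signal, excitation 470-495, emission 515-575 nm. Read-out basis: % activation relative to PEA EC100 response. Control set: DMSO and PEA EC100. Repeats: no replicates (n 1).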
# TAAR1 antagonist – human TAAR1 antagonism | Q96RJ0 | actives 1.5% (n = 360,000) | CHO RD-HGA16 TAAR1, Fluo-8 calcium fluorescence, antagonist | inhibition, % at 3 µM;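 active means inhibition above a per-plate cutoff, the mean inhibition of test compounds on that plate plus 3 SD, cut at about 49% in these data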;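 further: 0% = DMSO plus EC80 beta-PEA response and 100% = DMSO alone without agonist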
#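 test system = CHO RD-HGA16 cells bearing hTAAR1 | replication = singlicate | controls = DMSO-only wells and EC80 β-PEA-stimulated wells | reagent = EC80 β-phenethylamine stimulus | read-out basis = percent inhibition of PEA-evoked calcium signal, max/basal emission ratio | schedule = seeding 17-24 h prior, 75-min 37 °C, 30-min RT dye loading | signal = kinetic Fluo-8 calcium fluorescence measurement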
# CHRM4 antagonist – blocks acetylcholine activation of human M4 receptor. P08173. CHO-hM4 cells, ACh EC80, Fluo-8 calcium fluorescence. inhibition, % at 3 µM. actives 0.73% (n = 360,000). AID 624125;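 active means inhibition above its plate's cutoff, the mean inhibition of sample wells plus 3 SD, cut at about 27% in these data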;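 further: 0% = acetylcholine EC80 with DMSO and 100% = DMSO without agonist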
# TAAR1 ag confirm – confirmation of human TAAR1 agonists; actives 82% (n = 2,400); activation, % at 3 µM; AID 651783; shares compounds with TAAR1 ag; CHO RD-HGA16 TAAR1, Fluo-8 calcium fluorescence; scaled: DMSO 0%, maximal phenethylamine 100%;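 active means activation above a cutoff set at the run's mean compound activation plus 3 SD, cut at about 39% in these data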
# Ga16 nonsel ag – nonselective agonism, TAAR1 counter-screen; CHO-Ga16 parental, Fluo-8 calcium fluorescence; normalized to maximal ATP response, DMSO zero; shares compounds with TAAR1 ag; activation, % at 3 µM; actives 50% (n = 2,400); AID 651787;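 active means activation above the run cutoff, the mean activation over all tested wells plus 3 SD, cut at about 12% in these data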;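 further: 0% = DMSO wells and 100% = maximal ATP response on the peak over basal ratio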
# TAAR1 desens – TAAR1 response desensitization, agonist counter-screen | inhibition, % at 3 µM | shares compounds with TAAR1 ag | CHO RD-HGA16 hTAAR1, Fluo-8 calcium, beta-PEA response inhibition | actives 46% (n = 2,400);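 active means inhibition above the run cutoff, the mean inhibition of all test compounds plus 3 SD, cut at about 49% in these data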;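 further: beta-PEA stimulus applied at its EC80; loss of beta-PEA calcium signal after compound pretreatment read as receptor desensitization; 0% = DMSO with beta-PEA at EC80 and 100% = DMSO alone without agonist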
# Ga16 antag count – nonselective Ga16 antagonist in TAAR1 agonist counter-screen; inhibition, % at 3 µM; shares compounds with TAAR1 ag; actives 39% (n = 2,400); CHO-Ga16 ATP-induced calcium, Fluo-8 fluorescence;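 active means inhibition above the plate's mean compound inhibition plus 3 SD, computed per plate, cut at about 22% in these data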;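 further: 0% = EC80 ATP with DMSO and 100% = DMSO wells without ATP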
# An asterisk follows results filed as active; / = no result given. This is a sample that favours compounds with a hit; in the whole collection about 3% have one here.
SMILES,M4 PAM,M4 ag,TAAR1 ag,TAAR1 antagonist,CHRM4 antagonist,TAAR1 ag confirm,Ga16 nonsel ag,TAAR1 desens,Ga16 antag count
NC(=O)c1cc(-c2csc(NCCc3ccccc3)n2)ccc1O,10,2,49*,-11,3,46*,6,21,19
O=C(OCC(=O)N1CCN(C(=O)c2ccco2)CC1)c1cc(-c2ccc(F)cc2)nc2ccccc12,-12,16,13,42,13,/,/,/,/
O=C(NCC[C@H]1CC[C@@H](NC(=O)C2CCC2)[C@@H](CO)O1)c1cc(Cl)cc(Cl)c1,4,1,1,-1,-6,/,/,/,/
CCOC(=O)c1c(Nc2ccc(OC)cc2)n[nH]c1C,/,/,-2,-1,/,/,/,/,/
CN1/C(=C\C=C2/SC(=S)NC2=O)C(C)(C)c2ccccc21,-29,65*,289*,109*,44*,70*,85*,85*,86*
O=C(OCc1ccccc1)N1CCC2CC1c1ccc(N3CCN(Cc4ccccc4)CC3)cc12 (stereo unspecified),/,/,1,-26,/,/,/,/,/
NCCCCCc1nnc(SCc2ccc(Cl)c(Cl)c2)o1,-31,3,50*,3,67*,62*,6,31,5
CN1C(=O)C2CN(CCc3ccccc3)CNC2N(C)C1=O (stereo unspecified),1,0,/,/,2,/,0,/,-3
Fc1ccc(Nc2nc(NCc3ccco3)c3ccccc3n2)cc1,-41,13,70*,43,18,40*,23*,49*,39*
O=C(NCCc1ccccc1)c1ccc(-c2ccccc2Cl)o1,-1,5,51*,21,4,16,19*,81*,15
COc1ccc(CN2C(=O)[C@@H]3Cc4c([nH]c5ccccc45)C(C)(C)N3C2=O)cc1,2,4,5,30,-1,/,/,/,/
O=C1c2cccc3c(O)ccc(c23)C(=O)N1Cc1ccccc1,-28,178*,367*,107*,47*,115*,179*,82*,88*
CCOC(=O)CC1C(=O)NCCN1C(=O)c1ccc(Cl)cc1Cl (stereo unspecified),5,2,73*,-2,6,3,-1,-3,11
COCCN1Cc2cc(C(=O)OC)c3c(c2C1=O)c1cc(OC)ccc1n3S(=O)(=O)c1ccc(C)cc1,/,/,2,-33,/,/,/,/,/
COC(=O)[C@@]1(Cc2ccc(F)cc2)[C@H]2c3cc(C(=O)N4CCCC4)n(CC4CC4)c3C[C@H]2CN1C(=O)c1ccccc1,2,12,70*,23,-2,76*,38*,52*,32*
CC(C)(C)NC(=O)C(c1ccc(-c2ccccc2)cc1)N(C[C@H]1CC[C@@H]([C@@H]2CC[C@H](CO)O2)O1)C(=O)c1ccccc1F (stereo partly specified),0,3,/,/,-20,/,/,/,/
COc1cc(C(=O)NCc2cccnc2)ccc1OCC(=O)Nc1cccc(C(F)(F)F)c1,-8,20,10,32,-2,/,/,/,/
COC(=O)C1=C(C)N(C)C(=NCc2ccccc2)NC1c1ccccc1 (stereo unspecified),/,/,0,-3,/,/,/,/,/
O=[N+]([O-])c1ccccc1CS(=O)(=O)c1ccccc1,8,0,2,-7,-2,/,/,/,/
COc1cc(F)ccc1-c1csc(C(NC(C)=O)c2ccc(F)c(F)c2)n1 (stereo unspecified),2,0,1,-15,-13,/,/,/,/
N=c1c2c(-c3ccccc3)c(-c3ccccc3)n(Cc3ccccc3)c2ncn1CCCn1ccnc1,-16,2,61*,-19,-7,49*,15*,10,13
Cn1c(N/N=C/c2cccs2)cc(=O)n(C)c1=O,12,1,45*,-1,-7,62*,2,14,6
CNC(=O)Nc1ccc(S(N)(=O)=O)cc1,10,1,0,-6,-6,/,/,/,/
O=C1S/C(=C\c2ccc(N3CCOCC3)o2)C(=O)N1c1ccccc1,5,2,209*,83*,2,140*,163*,82*,87*
COc1cc(C(=O)N2CCCC(c3cc(C(=O)NCc4ccccc4)no3)C2)cc(OC)c1C (stereo unspecified),1,6,2,-8,-16,/,/,/,/
SMILES,M4 PAM,M4 ag,TAAR1 ag,TAAR1 antagonist,CHRM4 antagonist,TAAR1 ag confirm,Ga16 nonsel ag,TAAR1 desens,Ga16 antag count
OC(CNCCc1ccc(C(F)(F)F)cc1)COc1cccc2ccccc12 (stereo unspecified),5,5,60*,22,7,60*,29*,64*,44*
O=C(NCCN1CCN(Cc2ccccc2)CC1)c1ccc(CS(=O)(=O)c2c(Cl)cccc2Cl)o1,-10,3,-1,-2,20,/,/,/,/
COc1cccc(CNC(=O)[C@@H]2CCCN2C(=O)[C@H]2CCCCN2C(=O)c2cccc(OC)c2)c1,9,2,0,0,-8,/,/,/,/
Cc1ccc(NC(=O)CCC(=O)NN=Cc2ccc(C)o2)c(C)c1,3,1,1,-19,2,/,/,/,/
Cc1ccc(C(=O)NC(=S)NNC(=O)c2ccccc2)cc1,-19,87*,153*,102*,-2,123*,98*,97*,69*
O=S(=O)(NC1CCc2ccccc21)c1ccccc1 (stereo unspecified),-5,0,0,-12,6,/,/,/,/
COC(=O)c1ccc(CNC(=O)COC(=O)c2cc(Cl)ccc2O)cc1,20,2,62*,70*,-13,21,5,19,17
COC(=O)[C@@]12C[C@@H](CC(=O)NCCCCc3ccccc3)C(=O)N(Cc3ccco3)C1=CCC(C)(C)C2,-3,11,-1,-24,11,/,/,/,/
S=C(Nc1cc(Cl)cc(Cl)c1)NC1CCN(Cc2ccccc2)CC1,-13,35*,64*,20,20,58*,32*,53*,46*
Cc1ccccc1CCNC(=O)Cn1nc(C)c2c(C)n(-c3ccccc3)nc2c1=O,-4,0,50*,-20,4,53*,6,4,4
O=C(Nc1cc(F)c(Br)cc1F)c1ccc(Cl)cc1,-36,14,91*,70*,22,1,8,0,11
COc1cccc(C(=O)NC(=S)N2CCN(c3ccc(C(F)(F)F)cc3[N+](=O)[O-])CC2)c1,4,1,5,-3,-4,/,/,/,/

# Screening data deposited in PubChem by The Scripps Research Institute Molecular Screening Center.
